Laboratory results from ChEMBL document CHEMBL1126219, “Acyclic analogues of lipid A: synthesis and biological activities” (J Med Chem, 1992).

What was measured:
Mus musculus [1] = organism: Mus musculus; experiment: Effective dose against Pseudomonas aeruginosa infection in mice; assay type: functional
Method in brief: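 B6D2F1 mice made myelosuppressed with cyclophosphamide 200 mg/kg sc on day -4. Compound given iv as Tris salt on day -1. Survival scored over 4 days, groups of 10. ED50 obtained by Probit analysis.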

Mus musculus [2] = organism: Mus musculus; experiment: Compound was tested for its potency to induce TNF-alpha in murine macrophage cultures in the absence of INF at 1 mg/mL concentration; assay type: functional
Method in brief: (§1)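 Bone marrow cells from B6D2F1 mouse femurs differentiated 8-10 days at 37 °C, 5% CO2 in DMEM with 10% FCS, 5% horse serum and 20% L929 supernatant (CSF-1). Macrophages at 10⁶ cells/mL adhered 3 h, then incubated overnight without IFN-γ. Washed, exposed 4 h to compound in serum-free medium. Supernatant TNF-α measured by cytotoxicity to actinomycin-D-treated L929 cells, as IU/mL.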

Mus musculus [3] = organism: Mus musculus; experiment: Compound was tested for its potency to induce TNF-alpha in murine macrophage cultures in the absence of INF at 10 mg/mL concentration; assay type: functional; method in brief: as §1
Mus musculus [4] = organism: Mus musculus; experiment: Compound was tested for its potency to induce TNF-alpha in murine macrophage cultures in the presence of INF at 10 mg/mL concentration; assay type: functional
Method in brief: (§2)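 Macrophages derived from B6D2F1 mouse bone marrow (8-10 days with L929 supernatant as CSF-1 source), plated at 10⁶ cells/mL. Adherent cells primed overnight with 100 units/mL interferon γ, washed, then incubated 4 h with compound in serum-free medium. TNF-α in supernatants determined by cytotoxicity to actinomycin-D-treated L929 cells, as IU/mL.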

Mus musculus [5] = experiment: Nonspecific resistance against Pseudomonas aeruginosa infection in mice; administration of a single dose (12.5 mg/kg) 1 day prior to infection, group size 10 mice; assay type: functional
Method in brief: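 B6D2F1 mice given cyclophosphamide 200 mg/kg s.c. on day -4, then a single i.v. dose of 12.5 mg/kg on day -1 (Tris salts). Survival scored after 4 days of observation. Groups of 10 mice.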

[6] = The endotoxic potential (LD50) by iv administration and ip administration of galactosamine (400 mg/kg); assay type: ADME, organism-based; conditions: mouse, in vivo
Method in brief: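 C57BL/6 mice, groups of six. Serial dilutions given i.v. by tail vein (0.2 mL, saline, or isotonic glucose with 1% ethanol) together with galactosamine 400 mg/kg i.p. LD50 calculated by probit analysis from survivors at 1 day.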

Mus musculus [7] = organism: Mus musculus; experiment: Compound was tested for its potency to induce TNF-alpha in murine macrophage cultures in the presence of INF at 1 mg/mL concentration; assay type: functional; method in brief: as §2

Row | Compound | ED50 (Mus musculus [1]) [mg/kg] | Activity (Mus musculus [2]) [IU ml-1] | Activity (Mus musculus [3]) [IU ml-1] | Activity (Mus musculus [4]) [IU ml-1] | NSR survival rate (Mus musculus [5]) | LD50 [6] [mg/kg] | Activity (Mus musculus [7]) [IU ml-1]
1 | CCCCCCCCCCCC(O)CC(=O)NC1C(OC(=O)C[C@H](NC(=O)CC(O)CCCCCCCCCCC)C(=O)O)OC(CO)C(O)C1OC(=O)CC(O)CCCCCCCCCCC (stereo partly drawn) | > 12.5 | 0 | 446 | 899 | 8 | 1 | 25
2 | CCCCCCCCCCCC(O)CC(=O)NC1C(OC(=O)CC[C@H](NC(=O)CC(O)CCCCCCCCCCC)C(=O)O)OC(CO)C(O)C1OC(=O)CC(O)CCCCCCCCCCC (stereo partly drawn) | 5.7 | 270 | 576 | 3285 | 9 | 0.3 | 1511
3 | CCCCCCCCCCCC(O)CC(=O)NC1C(OCCCN(CC(=O)O)C(=O)CC(O)CCCCCCCCCCC)OC(CO)C(O)C1O (stereo not drawn) |  |  | 0 | 0 | 3 | > 5 | 
4 | CCCCCCCCCCCC(O)CC(=O)NC1C(OC(=O)CC[C@@H](NC(=O)CC(O)CCCCCCCCCCC)C(=O)O)OC(CO)C(O)C1NC(=O)CC(O)CCCCCCCCCCC (stereo partly drawn) | > 25 | 27 | 464 | 609 | 3 | 5.1 | 151
5 | CCCCCCCCCCCC(O)CC(=O)NC1C(OC(=O)C[C@@H](NC(=O)CC(O)CCCCCCCCCCC)C(=O)O)OC(CO)C(O)C1OC(=O)CC(O)CCCCCCCCCCC (stereo partly drawn) | 3.1 | 218 | 618 | 2768 | 10 | < 0.05 | 2708
6 | CCCCCCCCCCCC(O)CC(=O)NC1C(OCCCN(CC(=O)O)C(=O)CC(O)CCCCCCCCCCC)OC(CO)C(O)C1OC(=O)CC(O)CCCCCCCCCCC (stereo not drawn) | 1.5 | 523 | 1498 | 3050 | 10 | 0.1 | 920
7 | CCCCCCCCCCCC(O)CC(=O)NC1C(OC(=O)CC[C@@H](NC(=O)CC(O)CCCCCCCCCCC)C(=O)O)OC(CO)C(O)C1OC(=O)CC(O)CCCCCCCCCCC (stereo partly drawn) | 0.3 | 518 | 688 | >2409 | 10 | 0.04 | >2409
8 | CCCCCCCCCCCC(O)CC(=O)NC1C(OC(=O)CC[C@H](NC(=O)CC(O)CCCCCCCCCCC)C(=O)O)OC(CO)C(O)C1NC(=O)CC(O)CCCCCCCCCCC (stereo partly drawn) | 1.5 | 175 | 1069 | 1570 | 8 | 0.2 | 294
